Data from EPA's CvTdb concentration-time database.

Tests used:
human = assay: amount in urine after dosing (umol); details: dosed: tert-amyl methyl ether, 38.4 ppm, inhalation, duration: 4 hr
Method in brief: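 Points were largely digitised from plot screenshots with WebPlotDigitizer or otherwise copied from tables, and they remain in the units each source reported. They come from published in vivo toxicokinetic studies and two structured collections. Sampling and analytical methods follow each source and were often not reported.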

rat [1] = assay: amount in urine after dosing (umol); details: dosed: tert-amyl methyl ether, 38.4 ppm, inhalation, duration: 4 hr, F344 (Harlan Winkelmann)
rat [2] = details: dosed: benzo[a]pyrene, 20 umol/kg, oral, male, Wistar
rat [3] = details: dosed: benzo[a]pyrene, 10 umol/kg, dermal, duration: continuous, male, Wistar
rat [4] = details: dosed: benzo[a]pyrene, 50 umol/kg, oral, male, Wistar
rat [5] = details: dosed: benzo[a]pyrene, 50 umol/kg, dermal, duration: continuous, male, Wistar
rat [6] = details: dosed: benzo[a]pyrene, 10 umol/kg, oral, male, Wistar
rat [7] = details: dosed: benzo[a]pyrene, 20 umol/kg, dermal, duration: continuous, male, Wistar
rat [8] = assay: concentration in adipose after dosing; details: dosed: benzo(a)pyrene, 40 umol/kg, iv, male, Sprague Dawley
rat [9] = assay: concentration in lung after dosing; details: dosed: benzo(a)pyrene, 40 umol/kg, iv, male, Sprague Dawley
rat [10] = assay: concentration in liver after dosing; details: dosed: benzo(a)pyrene, 40 umol/kg, iv, male, Sprague Dawley
rat [11] = assay: concentration in urine after dosing; details: dosed: benzo(a)pyrene, iv, male, Sprague Dawley
rat [12] = assay: concentration in blood after dosing; details: dosed: benzo(a)pyrene, 40 umol/kg, iv, male, Sprague Dawley
rat [13] = assay: concentration in kidney after dosing; details: dosed: benzo(a)pyrene, 40 umol/kg, iv, male, Sprague Dawley
rat [14] = assay: concentration in feces after dosing; details: dosed: benzo(a)pyrene, 40 umol/kg, iv, male, Sprague Dawley
rat [15] = assay: concentration in skin after dosing; details: dosed: benzo(a)pyrene, 40 umol/kg, iv, male, Sprague Dawley
rat [16] = assay: concentration in serum after dosing; details: dosed: benzo[a]pyrene, 20 mg/kg, oral, male, Wistar
rat [17] = details: dosed: benzo[a]pyrene, 1 mg/kg, iv, male, Sprague Dawley
rat [18] = details: dosed: benzo[a]pyrene, 1 mg/kg, iv, male, Sprague Dawley; remark: listed apart in the source
Rat [19] = assay: concentration in blood after dosing; details: dosed: Naphthalene, 3 mg/kg, iv, Male, F344
Rat [20] = assay: concentration in blood after dosing; details: dosed: Naphthalene, 1 mg/kg, iv, Female, F344
Rat [21] = assay: concentration in blood after dosing; details: dosed: Naphthalene, 1 mg/kg, iv, Male, F344
Rat [22] = assay: concentration in blood after dosing; details: dosed: Naphthalene, 3 mg/kg, iv, Female, F344
Rat [23] = assay: concentration in blood after dosing; details: dosed: Naphthalene, 10 mg/kg, iv, Male, F344
Rat [24] = assay: concentration in blood after dosing; details: dosed: Naphthalene, iv, F344
Rat [25] = assay: concentration in blood after dosing; details: dosed: Naphthalene, 1 mg/kg, iv, Female, F344; remark: listed apart in the source
Rat [26] = assay: concentration in blood after dosing; details: dosed: Naphthalene, 1 mg/kg, iv, Male, F344; remark: listed apart in the source
Rat [27] = assay: concentration in blood after dosing; details: dosed: Naphthalene, 10 mg/kg, iv, Male, F344; remark: listed apart in the source
Rat [28] = assay: concentration in blood after dosing; details: dosed: Naphthalene, 3 mg/kg, iv, Male, F344; remark: listed apart in the source

CCC(C)(O)C(=O)O (stereo not drawn) [2-hydroxy-2-methyl butyrate]
Details | amount in urine
human, 0.1093 h | 54.7
human, 6.284 h | 93.4
human, 12.15 h | 100
human, 18.2 h | 59.9
human, 24.12 h | 39.1
human, 30.12 h | 33.6
human, 36.29 h | 57.8
human, 42.13 h | 29.8
human, 48.22 h | 51.6
rat [1], 5.978 h | 0.204
rat [1], 12 h | 0.29
rat [1], 18.07 h | 0.213
rat [1], 24.08 h | 0.0776
rat [1], 29.94 h | 0.0345
rat [1], 36.02 h | 0.092
rat [1], 42.04 h | 0.103
rat [1], 48.11 h | 0.0517

Oc1ccc2ccc3c4ccccc4cc4ccc1c2c43 [3-OH-benzo[a]pyrene]
Details | amount in urine after dosing [µg]
rat [2], 24.03 h | 3.66
rat [2], 47.78 h | 5.43
rat [2], 72.42 h | 7.03
rat [2], 96.58 h | 7.51
rat [2], 121.02 h | 8.21
rat [2], 144.77 h | 8.23
rat [3], 23.76 h | 0.169
rat [3], 48.25 h | 1.6
rat [3], 72.44 h | 5.62
rat [3], 96.26 h | 8.27
rat [3], 120.41 h | 10.3
rat [3], 145.21 h | 10.7
rat [4], 23.43 h | 7.37
rat [4], 47.73 h | 18.4
rat [4], 71.9 h | 31.3
rat [4], 95.37 h | 33.1
rat [4], 120.29 h | 33.4
rat [4], 144.04 h | 33.6
rat [5], 23.15 h | 4.97
rat [5], 47.4 h | 8.97
rat [5], 71.67 h | 13.3
rat [5], 95.8 h | 17.3
rat [5], 120.35 h | 20
rat [5], 144.4 h | 20.8
rat [6], 23.94 h | 0.884
rat [6], 48.41 h | 1.94
rat [6], 72.16 h | 3.75
rat [6], 96.63 h | 4.84
rat [6], 120.41 h | 5.22
rat [6], 144.81 h | 5.41
rat [7], 23.4 h | 0.591
rat [7], 48.57 h | 2.38
rat [7], 72.51 h | 6.61
rat [7], 96.49 h | 9.6
rat [7], 120.43 h | 10.6
rat [7], 145.24 h | 11

Oc1ccc2ccc3c4ccccc4cc4ccc1c2c43 [3-hydroxybenzo(a)pyrene]
Details | concentration in adipose, rat [8] [µmol/kg] | concentration in blood, rat [12] [µmol/kg] | concentration in feces, rat [14] [µmol/kg] | concentration in kidney, rat [13] [µmol/kg] | concentration in liver, rat [10] [µmol/kg] | concentration in lung, rat [9] [µmol/kg] | concentration in skin, rat [15] [µmol/kg]
2 h | 0.0241 | 0.105 | 0.0001 | 0.195 | 0.49 | 0.023 | 0.385
4 h | 0.0381 | 0.0863 | 0.0004 | 0.429 | 0.588 | 0.0236 | 0.232
8 h | 0.0582 | 0.0912 | 0.0035 | 0.65 | 0.141 | 0.0176 | 0.135
16 h | 0.0348 | 0.0388 | 0.471 | 0.583 | 0.0819 | 0.0153 | 0.103
24 h | 0.033 | 0.0235 | 4.71 | 0.347 | 0.0528 | 0.0102 | 0.041
33 h | 0.0322 | 0.0142 | 7.72 | 0.293 | 0.0505 | 0.0085 | 0.0215
48 h | 0.0192 | 0.0084 | 8.75 | 0.0936 | 0.0149 | 0.0047 | 0.0148
72 h | 0.0114 | 0.0047 | 12.9 | 0.0512 | 0.0096 | 0.0045 | 0.0073

concentration in urine, rat [11]
Details | 2 h | 4 h | 4.5 h | 8 h | 16 h | 24 h | 33 h | 48 h | 72 h
0.01 mg/kg | – | – | 0.000494 mg/kg | – | – | 0.000582 mg/kg | – | 6.8e-05 mg/kg | 2.3e-05 mg/kg
0.05 mg/kg | – | – | 0.0016 mg/kg | – | – | 0.0025 mg/kg | – | 0.000305 mg/kg | 0.000115 mg/kg
40 umol/kg | 0.0001 µmol/kg | 0.0022 µmol/kg | – | 0.0119 µmol/kg | 0.0604 µmol/kg | 0.068 µmol/kg | 0.19 µmol/kg | 0.149 µmol/kg | 0.209 µmol/kg

Oc1ccc2ccc3c4ccccc4cc4ccc1c2c43 [3-hydroxybenzo[a]pyrene]
Details | amount in feces after dosing [ng] | amount in urine after dosing [ng] | concentration in serum [ng/mL]
rat [16], 1.009 h | – | – | 1.32
rat [16], 2.018 h | – | – | 1.26
rat [16], 3.995 h | – | – | 5.22
rat [16], 6.005 h | – | – | 4.15
rat [16], 7.982 h | – | – | 2.24
rat [16], 9.992 h | – | – | 1.6
rat [17], 10.07 h | 4790 | – | –
rat [17], 24.05 h | 16900 | – | –
rat [17], 48.1 h | 22700 | – | –
rat [17], 72.03 h | 23700 | – | –
rat [17], 96.08 h | 24500 | – | –
rat [17], 120 h | 24900 | – | –
rat [18], 10.02 h | – | 46.8 | –
rat [18], 23.97 h | – | 166 | –
rat [18], 47.95 h | – | 220 | –
rat [18], 71.92 h | – | 269 | –
rat [18], 95.9 h | – | 310 | –
rat [18], 119.75 h | – | 346 | –

c1ccc2ccccc2c1 [Naphthalene]
concentration in blood [ng/mL]
Details | 1 h | 2 h | 2 min | 4 h | 5 min | 6 h | 8 h | 10 min | 20 min | 40 min
Rat [19] | 133 | 52.1 | 6890 | 19.3 | 4770 | – | – | 2440 | 736 | 255
Rat [20] | – | – | 21.4 | – | 51.6 | 23.6 | – | – | 20.5 | –
Rat [21] | 30.5 | – | 1300 | – | 625 | – | – | 340 | 82.5 | 46.6
Rat [22] | 103 | 47 | 2870 | 26.7 | 1900 | 27.7 | 24.2 | 942 | 468 | 151
Rat [23] | 407 | 172 | – | 76.7 | 8050 | 38.2 | – | 4930 | 2640 | 839
Rat [25] | 21.2 | – | 1740 | – | 548 | – | – | 204 | 29.3 | 34.3
Rat [26] | 36.2 | – | 1390 | – | 701 | – | – | 312 | 127 | 54.8
Rat [27] | 487 | 172 | – | 90.2 | 8740 | 47.3 | 33.3 | 4000 | 2610 | 661
Rat [28] | 169 | 82.8 | – | – | 2000 | – | – | 3690 | 1240 | 306

concentration in blood [ng/mL], Rat [24]
Details | 1 mg/kg | 3 mg/kg | 10 mg/kg
1 h, Female | – | 80 | –
1 h, Male | 34.8 | 172 | 446
2 h, Female | – | 35.1 | –
2 h, Male | – | 233 | 214
2 min, Female | 1330 | 2780 | –
2 min, Male | 3260 | 260 | –
4 h, Male | – | 87.1 | 90
5 min, Female | 770 | 1480 | –
5 min, Male | 677 | 152 | 11200
6 h, Male | – | 90.9 | 58.5
8 h, Male | – | 20.6 | 38.1
10 min, Female | 407 | 1380 | –
10 min, Male | 315 | 215 | 6220
12 h, Male | – | – | 21.5
20 min, Female | 120 | 375 | –
20 min, Male | 107 | 185 | 2850
40 min, Female | 43 | 125 | –
40 min, Male | – | 173 | 860
